How the values were obtained:
[1] = test system: Canis familiaris; test: sodium excretion collected at 7-24 hr time after oral administration in dog (four animals per dose) at dose 1.56 mg/kg.; assay type: functional, Canis lupus familiaris
Procedure, shortened: (§1)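 Trained male beagles, four per dose, fasted 24 h with tap water ad libitum. After bladder emptying, given 20 mL/kg tap water by stomach tube, then 4 mL/kg at each hourly catheterization; 2 h control collection, then oral dosing. Urine volume and Na⁺ (flame photometry) reported for 1–6, 7–24 and 1–24 h post-dose periods.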

[2] = It is the ratio, measured as saluretic activity in the dog as concentration of Cl- in urinary excretion (dose 12.5 mg/kg, p.o.) to that of (Na+)+(K+); assay type: functional, Urine; conditions: route oral
Procedure, shortened: (§2)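 Trained male beagles, fasted 24 h with tap water ad libitum. Bladder emptied by catheter, then 20 mL/kg tap water by stomach tube, with 4 mL/kg water at each hourly catheterization up to 8 h. The first 2 h of urine served as control. Oral dosing came after the second catheterization, and 1–6 h urine was pooled. Na⁺ and K⁺ were measured by flame photometry, Cl⁻ argentometrically, in mequiv/kg.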

[3] = It is the ratio, measured as saluretic activity in the dog as concentration of Na+ in urinary excretion (dose 12.5 mg/kg, p.o.) to that of K; assay type: functional, Urine; conditions: route oral; procedure, shortened: as §2
[4] = test system: Canis familiaris; test: Saluretic activity in the dog measured as concentration of K+ in urinary excretion (2 animals/dose) at (dose 12.5 mg/Kg, perorally); assay type: functional, Canis lupus familiaris, Urine
Procedure, shortened: (§3)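 Male beagles trained to rest on a table and to accept stomach tube and catheter. Food withdrawn 24 h before, tap water ad libitum. Bladder emptied by catheter, then 20 mL/kg tap water by stomach tube. Catheterized hourly up to 8 h with 4 mL/kg water orally each time; first 2 h urine served as control. Oral dosing after second catheterization. Pooled 1–6 h urine; Na⁺/K⁺ by flame photometry, Cl⁻ argentometrically.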

[5] = organism: Rattus norvegicus; test: Effect on (GFR) glomerular filtration rate in rats in comparison to furosemide activity
[6] = test system: Canis familiaris; test: sodium excretion collected at 1-24 hr time after oral administration in dog (four animals per dose) at dose 1.56 mg/kg.; assay type: functional, Canis lupus familiaris; procedure, shortened: as §1
[7] = It is the ratio, measured as saluretic activity in the dog as concentration of Na+ in urinary excretion (dose 1.56 mg/Kg, perorally) to that of K; assay type: functional, Urine; procedure, shortened: as §2
[8] = organism: Rattus norvegicus; test: Effect on Urine flow in rats in comparison to furosemide activity
[9] = test system: Canis familiaris; test: sodium excretion collected at 7-24 hr time after oral administration in dog (four animals per dose) at dose 6.25 mg/kg.; assay type: functional, Canis lupus familiaris; procedure, shortened: as §1
[10] = test system: Canis familiaris; test: Urinary excretion collected at 1-24 hr time after oral administration in dog (four animals per dose) at dose 1.56 mg/kg.; assay type: functional, Canis lupus familiaris, Urine; procedure, shortened: as §1
[11] = test system: Canis familiaris; test: sodium excretion collected at 1-6 hr time after oral administration in dog (four animals per dose) at dose 0.39 mg/kg.; assay type: functional, Canis lupus familiaris; procedure, shortened: as §1
[12] = test system: Canis familiaris; test: Diuretic activity in the dog (2 animals/dose) at (dose 12.5 mg/Kg), when administered perorally; assay type: functional, Canis lupus familiaris, Urine; procedure, shortened: as §2
[13] = test system: Canis familiaris; test: Urinary excretion collected at 1-6 hr time after oral administration in dog (four animals per dose) at dose 1.56 mg/kg.; assay type: functional, Canis lupus familiaris, Urine; procedure, shortened: as §1
[14] = test system: Canis familiaris; test: Urinary excretion collected at 7-24 hr time after oral administration in dog (four animals per dose) at dose 1.56 mg/kg.; assay type: functional, Canis lupus familiaris, Urine; procedure, shortened: as §1
[15] = It is the ratio, measured as saluretic activity in the dog as concentration of Na+ in urinary excretion (dose 1.56 mg/Kg, po) to that of K; assay type: functional, Urine; procedure, shortened: as §2
[16] = test system: Canis familiaris; test: urinary excretion collected at 7-24 hr time after oral administration in dog (four animals per dose) dosed at 0.39 mg/kg.; assay type: functional, Canis lupus familiaris, Urine
[17] = test system: Canis familiaris; test: urinary excretion collected at 1-24 hr time after oral administration in dog (four animals per dose) dosed at 0.05 mg/kg.; assay type: functional, Canis lupus familiaris, Urine
Procedure, shortened: (§4)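 Trained male beagles, four per dose, fasted 24 h with tap water ad libitum. The bladder was emptied by catheter, then 20 mL/kg tap water was given by stomach tube. Dogs were catheterized hourly with 4 mL/kg water orally each time, and the first 2 h served as control. Compound was given orally after the second catheterization. Urine volume and flame-photometric Na⁺ were measured over 1-6, 7-24 and 1-24 h.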

[18] = test system: Canis familiaris; test: Saluretic activity in the dog measured as concentration of Na+ in urinary excretion (2 animals/dose) at (dose 0.4 mg/Kg, perorally); assay type: functional, Canis lupus familiaris, Urine; procedure, shortened: as §3
[19] = test system: Canis familiaris; test: urinary excretion collected at 7-24 hr time after oral administration in dog (four animals per dose) dosed at 0.05 mg/kg.; assay type: functional, Canis lupus familiaris, Urine
[20] = test system: Canis familiaris; test: Saluretic activity in the dog measured as concentration of K+ in urinary excretion (2 animals/dose) at (dose 0.025 mg/Kg, perorally); assay type: functional, Canis lupus familiaris, Urine
Procedure, shortened: (§5)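 Male beagles trained to the procedures, food withdrawn 24 h before, tap water ad libitum. Bladder emptied by catheter, then 20 mL/kg tap water by stomach tube, plus 4 mL/kg orally at each hourly catheterization up to 8 h. The first 2 h of urine served as control. Compound given orally after the second catheterization. Urine from 1–6 h post-dose pooled; Na⁺ and K⁺ by flame photometry, Cl⁻ argentometrically, in mequiv/kg.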

[21] = test system: Canis familiaris; test: urinary excretion collected at 1-6 hr time after oral administration in dog (four animals per dose) dosed at 3.12 mg/kg.; assay type: functional, Canis lupus familiaris, Urine
[22] = test system: Canis familiaris; test: Saluretic activity in the dog measured as concentration of Cl - in urinary excretion (2 animals/dose) at (dose 0.025 mg/Kg, perorally); assay type: functional, Canis lupus familiaris, Urine; procedure, shortened: as §5
[23] = test system: Canis familiaris; test: urinary excretion collected at 1-24 hr time after oral administration in dog (four animals per dose) dosed at 0.39 mg/kg.
[24] = test system: Canis familiaris; test: Diuretic activity in the dog (2 animals/dose) at (dose 0.025 mg/Kg), when administered perorally; assay type: functional, Canis lupus familiaris, Urine; procedure, shortened: as §2
[25] = test system: Canis familiaris; test: Urinary excretion collected at 1-6 hr time after oral administration in dog (four animals per dose) dosed at 0.39 mg/kg.; assay type: functional, Canis lupus familiaris, Urine; procedure, shortened: as §1
[26] = test system: Canis familiaris; test: sodium excretion collected at 1-6 h time after oral administration in dog (four animals per dose) dosed at 0.05 mg/kg.; assay type: functional, Canis lupus familiaris; procedure, shortened: as §1
[27] = test system: Canis familiaris; test: sodium excretion collected at 1-24 hr time after oral administration in dog (four animals per dose) dosed at 3.12 mg/kg.; assay type: functional, Canis lupus familiaris; procedure, shortened: as §1
[28] = test system: Canis familiaris; test: sodium excretion collected at 1-24 hr time after oral administration in dog (four animals per dose) dosed at 0.05 mg/kg.; assay type: functional, Canis lupus familiaris; procedure, shortened: as §1
[29] = test system: Canis familiaris; test: sodium excretion collected at 7-24h time after oral administration in dog (four animals per dose) dosed at 0.05 mg/kg.; assay type: functional, Canis lupus familiaris; procedure, shortened: as §4
[30] = It is the ratio, measured as saluretic activity in the dog as concentration of Cl- in urinary excretion (dose 1.56 mg/Kg, po) to that of (Na+)+(K+); assay type: functional, Urine; procedure, shortened: as §2
[31] = test system: Canis familiaris; test: sodium excretion collected at 7-24 hr time after oral administration in dog (four animals per dose) dosed at 0.39 mg/kg.; assay type: functional, Canis lupus familiaris
Procedure, shortened: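 Trained male beagles, food withdrawn 24 h beforehand with tap water ad libitum. Bladder emptied by catheter, then 20 mL/kg tap water by stomach tube. Catheterized hourly (up to 8 h) with 4 mL/kg water orally each time. First 2 h of urine served as control. Compound given orally after second catheterization. Na⁺ measured flame-photometrically, in mequiv/kg.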

## NS(=O)(=O)c1cc(S(=O)(=O)[O-])c(NCc2ccco2)cc1Oc1ccccc1.[Na+]
[1]
  Na+ excretion: 0.48 mequiv kg-1
[2]
  Ratio: 0.95
[3]
  Ratio: 5.5
[4]
  Saldiuretic activity: 1.17 m equiv 6hr-1 kg-1
[5]
  GFR: 6.89 mL/min/kg
[6]
  Na+ excretion: 5.4 mequiv kg-1
[7]
  Ratio: 4.9
[8]
  Volume: 0.909 mL/min/kg
[9]
  Na+ excretion: 1.98 mequiv kg-1
[10]
  Urinary excretion: 78.9 mL/kg
[11]
  Na+ excretion: 1.57 mequiv kg-1
[12]
  Diuretic activity: 74.3 ml kg-1 6hr-1
[13]
  Urinary excretion: 61.1 mL/kg
[14]
  Urinary excretion: 12.3 mL/kg

## CN(c1ccccc1)c1cc(NCc2ccco2)c(S(=O)(=O)[O-])cc1S(N)(=O)=O.[Na+]
[15]
  Ratio: 4.9
[16]
  Urinary excretion: 20.4 mL/kg
[17]
  Urinary excretion: 50.6 mL/kg
[18]
  Saluretic activity: 5.26 m equiv 6hr-1 kg-1
[19]
  Urinary excretion: 10.1 mL/kg
[20]
  Saluretic activity: 0.2 m equiv 6hr-1 kg-1
[21]
  Urinary excretion: 61.2 mL/kg
[22]
  Saldiuretic activity: 0.75 mequiv kg-1 6hr-1
[23]
  Urinary excretion: 95.7 mL/kg
[24]
  Diuretic activity: 33.3 ml kg-1 6hr-1
[25]
  Urinary excretion: 75.3 mL/kg
[26]
  Na+ excretion: 1.29 mequiv kg-1
[27]
  Na+ excretion: 6.48 mequiv kg-1
[28]
  Na+ excretion: 1.51 mequiv kg-1
[29]
  Na+ excretion: 0.22 mequiv kg-1
[30]
  Ratio: 1
[31]
  Na+ excretion: 0.55 mequiv kg-1

Reference: ChEMBL document CHEMBL1122273, “5-sulfamoylorthanilic acids, a sulfonamide series with salidiuretic activity” (J Med Chem, 1983)
